Screening data: PubChem, Broad Institute
SIRT5 inh = blocks human SIRT5 desuccinylation of peptide; Q9NXA8; Purified SirT5, succinyl-peptide AMC, trypsin-coupled fluorescence; inhibition, % at 15 µM; 330,000 tested, 1.1% active; AID 652115; in the data active = inhibition above about 15%
E-sel inducer = induces E-selectin expression in human endothelial cells | P16581 | HUVEC E-selectin immunofluorescence imaging; normalized: neutral wells 0, TNF-alpha wells 100 | activation, % at 7.58 µM | 260,000 tested, 0.37% active | AID 686992;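 active = mean E-selectin-positive cell signal at least 10% of the positive control, reached in at least 60% of replicates, without over 20% cell loss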
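material = human umbilical vein endothelial cells (HUVEC), E-selectin induction | quantity = 3,000 cells/well | medium = EGM-2 growth medium on 0.1% gelatin-coated wells | technique = immunofluorescence imaging | read-out basis = % PE-positive cells | control set = TNF-alpha positive control, DMSO neutral control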
DENV2 CPE = DENV2-induced cell death inhibition; DENV2-infected cells, cytopathic effect rescue, plate reader; CPE inhibition, % at 9.99 µM; 350,000 tested, 1.7% active; AID 651640; in the data active = CPE inhibition above about 20%, passing the limit was not always enough; tested in BHK-21 cells;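 note: 0% = median of neutral control wells and 100% = median of positive control wells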
The depositor's hits bear a star; . = no result shown. A selection: hits, their analogues and other compounds. The true share with any hit is near 2.8%.

SMILES | SIRT5 inh | E-sel inducer | DENV2 CPE
CNC[C@@H]1OCCCC[C@H](C)Oc2ccc(NC(=O)Cc3ccccc3)cc2C(=O)N([C@@H](C)CO)C[C@@H]1C | 5.8 | 0.0 | -8.8
CC1=NCCN1S(=O)(=O)c1c(C(C)C)cc(C(C)C)cc1C(C)C | 26.6* | 3.0 | .
COc1ccccc1NC(=O)N[C@@H]1CC[C@H](CC(=O)N[C@@H](C)c2ccccc2)O[C@@H]1CO | 0.4 | -0.4 | 9.2
O=C(C[C@H]1C(=O)N(Cc2ccccc2)C[C@@H]1Cc1ccccc1)Nc1ccccc1 | . | -0.1 | -1.7
CC/C=C\C/C=C\C/C=C\CCCCCCCC(=O)O | 16.7* | -0.2 | -5.0
